The source of these data is ChEMBL document CHEMBL3259666, “Discovery of a neuroprotective chemical, (S)-N-(3-(3,6-dibromo-9H-carbazol-9-yl)-2-fluoropropyl)-6-methoxypyridin-2-amine [(-)-P7C3-S243], with improved druglike properties” (J Med Chem, 2014).

Calls of active or inactive are those of the source. The calls are words filed in the database; no cut-off is given here.

Data set [1] deals with Mus musculus. Kind of data set: Neuroprotective activity in substantia nigra of C57Bl/6 mouse neurogenesis model assessed as protection from MPTP-induced cell death in mature neurons at 5 mg/kg/day, ip bid administered for 21 days by immunohistochemical analysis relative to vehicle-treated control. It is filed as functional, organism-based. The method, boiled down: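 MPTP model in adult male C57Bl/6 mice, individually housed 1 week. MPTP free base 30 mg/kg/day IP for 5 days. From day 6 (24 h after the last MPTP dose), compound or vehicle given IP twice daily for 21 days. Mice were then perfused with 4% paraformaldehyde. SNc sectioned at 30 μm intervals and every fourth section stained for TH (DAB, hematoxylin counterstain). TH+ cells counted blinded; mean ± SEM, compared with vehicle + MPTP.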

In data set [2] the test system is Mus musculus. Kind of data set: Neuroprotective activity in wild type C57BL/J6 mouse assessed as survival of newborn hippocampal neurons at 0.1 to 10 uM, icv administered for 7 days by BrdU staining-based microscopy relative to vehicle-treated control. Format: functional, organism-based. In a few lines: (§1)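 Adult (12-week) wild-type C57BL/J6 mice. Compound infused ICV into the left lateral ventricle by osmotic minipump at 0.5 μL/h for 7 days, with BrdU 50 mg/kg/day IP for 6 days. Perfused 24 h after the last BrdU dose. BrdU antigen unmasked (formamide/SSC at 65 °C, then 2 M HCl); anti-BrdU staining. BrdU+ cells in the contralateral dentate gyrus SGZ counted in every fifth 40 μm section and normalised to dentate gyrus volume.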

The next data set addresses Translocator protein (Homo sapiens, UniProt P30536). Kind of data set: Inhibition of TSPO (unknown origin).
Data set [3] concerns Mus musculus. Kind of data set: Neuroprotective activity in wild type C57BL/J6 mouse assessed as survival of newborn hippocampal neurons at 10 uM, icv administered for 7 days by BrdU staining-based immunohistochemical analysis relative to vehicle-treated control. Format: functional, organism-based. In a few lines:
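Adult (12 week old) C57BL/J6 mice, environmentally deprived; compound infused via osmotic minipump into left lateral ventricle at 0.5 μL/h for 7 days. BrdU IP 50 mg kg–1 day–1 for 6 days during infusion; perfusion 24 h after last BrdU. BrdU+ cells in SGZ/dentate gyrus of contralateral hemisphere counted in every fifth 40 μm section, normalized to dentate gyrus volume; mean ± SEM.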
Background: Dividing cells build labelled thymidine or BrdU into new DNA.

Data set [4] deals with Mus musculus. The experiment in a line: Neuroprotective activity in wild type C57BL/J6 mouse assessed as survival of newborn hippocampal neurons at 10 uM, icv administered for 7 days by BrdU staining-based microscopy relative to vehicle-treated control. Format: functional, organism-based. In a few lines: as §1
In another data set the target is Cytochrome P450 3A4 (Homo sapiens, UniProt P08684). Kind of data set: Inhibition of CYP3A4 (unknown origin). Format: ADME.
Data set [5] is described as follows: Protein binding in plasma (unknown origin) by ultracentrifugation method. Format: ADME, cell-free. The settings on record: read-out: PPB.
The subject of another data set is NCI-H2009. The experiment in a line: Cytotoxicity against human NCI-H2009 cells. Format: cell-based.
A further data set has as its target Cytochrome P450 2D6 (Homo sapiens, UniProt P10635). The experiment in a line: Inhibition of CYP2D6 (unknown origin). It is filed as ADME.
Another data set concerns NCI-H2122. Kind of data set: Cytotoxicity against human NCI-H2122 cells. Format: cell-based.
The target in another data set is T1, Cytochrome P450 1A2 (Homo sapiens, UniProt P05177).
T1 sequence (P05177 whole entry): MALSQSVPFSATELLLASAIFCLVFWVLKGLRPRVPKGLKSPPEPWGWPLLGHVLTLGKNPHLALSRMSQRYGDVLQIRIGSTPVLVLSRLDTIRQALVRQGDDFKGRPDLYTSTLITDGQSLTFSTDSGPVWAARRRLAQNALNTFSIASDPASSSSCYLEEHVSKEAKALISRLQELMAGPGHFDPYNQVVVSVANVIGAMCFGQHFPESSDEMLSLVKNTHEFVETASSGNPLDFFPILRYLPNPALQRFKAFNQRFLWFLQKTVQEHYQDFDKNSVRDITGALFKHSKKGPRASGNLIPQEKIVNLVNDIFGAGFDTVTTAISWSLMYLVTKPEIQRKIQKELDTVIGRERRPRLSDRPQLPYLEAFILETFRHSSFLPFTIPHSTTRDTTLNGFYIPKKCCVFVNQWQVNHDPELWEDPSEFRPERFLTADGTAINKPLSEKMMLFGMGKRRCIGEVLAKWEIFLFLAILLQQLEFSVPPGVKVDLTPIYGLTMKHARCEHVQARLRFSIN
The experiment in a line: Inhibition of CYP1A2 (unknown origin). It is filed as ADME.

For a further data set, the target named is T2, Cytochrome P450 2B6 (Homo sapiens, UniProt P20813).
T2 sequence (P20813 whole entry): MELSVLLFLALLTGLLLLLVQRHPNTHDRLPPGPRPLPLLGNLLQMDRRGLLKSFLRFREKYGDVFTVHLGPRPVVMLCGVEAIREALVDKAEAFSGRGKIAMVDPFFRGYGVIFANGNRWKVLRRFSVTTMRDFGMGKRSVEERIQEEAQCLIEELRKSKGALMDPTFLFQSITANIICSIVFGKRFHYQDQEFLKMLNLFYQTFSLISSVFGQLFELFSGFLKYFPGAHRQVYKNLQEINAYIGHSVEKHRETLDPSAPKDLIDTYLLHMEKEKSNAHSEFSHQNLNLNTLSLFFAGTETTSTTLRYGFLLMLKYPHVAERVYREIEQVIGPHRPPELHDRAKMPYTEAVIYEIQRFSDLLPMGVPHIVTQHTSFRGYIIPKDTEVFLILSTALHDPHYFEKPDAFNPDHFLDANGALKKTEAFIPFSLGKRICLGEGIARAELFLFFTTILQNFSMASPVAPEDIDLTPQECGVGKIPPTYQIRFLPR
Kind of data set: Inhibition of CYP2B6 (unknown origin). Format: ADME.

For a further data set, the target named is Cytochrome P450 2C19 (Homo sapiens, UniProt P33261). Kind of data set: Inhibition of CYP2C19 (unknown origin). Format: ADME.
A further data set has as its target T3, Cytochrome P450 2C8 (Homo sapiens, UniProt P10632).
T3 sequence (P10632 whole entry): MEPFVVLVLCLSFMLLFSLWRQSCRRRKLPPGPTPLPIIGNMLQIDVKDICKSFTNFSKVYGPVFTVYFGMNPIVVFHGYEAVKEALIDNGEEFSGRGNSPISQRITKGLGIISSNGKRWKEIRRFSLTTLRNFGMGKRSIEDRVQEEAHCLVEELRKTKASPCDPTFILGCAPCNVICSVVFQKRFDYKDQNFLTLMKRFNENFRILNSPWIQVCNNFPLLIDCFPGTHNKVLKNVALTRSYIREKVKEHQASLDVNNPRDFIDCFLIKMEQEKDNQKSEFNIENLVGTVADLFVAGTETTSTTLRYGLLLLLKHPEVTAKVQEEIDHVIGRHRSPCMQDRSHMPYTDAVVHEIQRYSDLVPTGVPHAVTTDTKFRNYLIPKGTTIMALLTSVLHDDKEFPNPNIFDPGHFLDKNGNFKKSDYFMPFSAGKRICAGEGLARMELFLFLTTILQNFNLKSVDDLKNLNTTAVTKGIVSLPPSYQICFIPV
The experiment in a line: Inhibition of CYP2C8 (unknown origin). Format: ADME.

Another data set has as its target Cytochrome P450 2C9 (Homo sapiens, UniProt P11712). The experiment in a line: Inhibition of CYP2C9 (unknown origin). Format: ADME.
A further data set addresses hERG (KCNH2) (Homo sapiens, UniProt Q12809). Kind of data set: Inhibition of human ERG channel at 50 uM by patch clamp technique. (The patch-clamp technique gives a direct electrical read-out from membranes.)
Data set [6] is described as follows: Cytotoxicity against human HCC44 cells. It is filed as cell-based.

Sequence of Translocator protein (P30536 whole entry): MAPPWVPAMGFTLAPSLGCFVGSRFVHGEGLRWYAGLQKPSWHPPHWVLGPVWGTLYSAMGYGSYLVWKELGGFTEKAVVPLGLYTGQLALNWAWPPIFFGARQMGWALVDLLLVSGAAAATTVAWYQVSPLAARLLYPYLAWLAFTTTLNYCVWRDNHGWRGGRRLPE
Sequence of Cytochrome P450 2D6 (P10635 whole entry): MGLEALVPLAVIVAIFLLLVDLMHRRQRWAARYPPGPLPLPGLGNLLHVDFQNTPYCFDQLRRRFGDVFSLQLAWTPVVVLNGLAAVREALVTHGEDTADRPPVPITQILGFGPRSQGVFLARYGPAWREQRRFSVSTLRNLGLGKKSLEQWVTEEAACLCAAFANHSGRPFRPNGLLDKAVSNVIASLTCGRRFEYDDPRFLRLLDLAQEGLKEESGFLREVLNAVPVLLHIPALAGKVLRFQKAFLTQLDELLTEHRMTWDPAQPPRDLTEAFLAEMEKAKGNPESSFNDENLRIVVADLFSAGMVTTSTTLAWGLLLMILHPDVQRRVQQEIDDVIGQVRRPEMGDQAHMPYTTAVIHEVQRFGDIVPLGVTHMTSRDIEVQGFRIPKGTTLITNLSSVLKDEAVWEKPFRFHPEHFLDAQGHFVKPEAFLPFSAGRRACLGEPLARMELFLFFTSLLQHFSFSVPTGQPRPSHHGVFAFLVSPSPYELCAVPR
Sequence of Cytochrome P450 2C19 (P33261 whole entry): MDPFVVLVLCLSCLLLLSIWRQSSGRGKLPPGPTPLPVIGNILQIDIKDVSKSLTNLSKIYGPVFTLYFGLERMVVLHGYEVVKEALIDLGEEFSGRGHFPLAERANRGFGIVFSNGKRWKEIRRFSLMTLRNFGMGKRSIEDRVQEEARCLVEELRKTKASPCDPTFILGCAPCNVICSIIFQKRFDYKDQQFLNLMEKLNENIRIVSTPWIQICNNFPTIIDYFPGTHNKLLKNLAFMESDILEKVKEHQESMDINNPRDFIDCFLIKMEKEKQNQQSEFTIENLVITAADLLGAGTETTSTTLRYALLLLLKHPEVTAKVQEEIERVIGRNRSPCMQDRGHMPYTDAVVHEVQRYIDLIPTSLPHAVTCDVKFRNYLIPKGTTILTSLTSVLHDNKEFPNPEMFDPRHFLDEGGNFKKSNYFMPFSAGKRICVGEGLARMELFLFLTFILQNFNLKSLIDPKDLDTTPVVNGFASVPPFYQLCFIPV
Sequence of Cytochrome P450 2C9 (P11712 whole entry): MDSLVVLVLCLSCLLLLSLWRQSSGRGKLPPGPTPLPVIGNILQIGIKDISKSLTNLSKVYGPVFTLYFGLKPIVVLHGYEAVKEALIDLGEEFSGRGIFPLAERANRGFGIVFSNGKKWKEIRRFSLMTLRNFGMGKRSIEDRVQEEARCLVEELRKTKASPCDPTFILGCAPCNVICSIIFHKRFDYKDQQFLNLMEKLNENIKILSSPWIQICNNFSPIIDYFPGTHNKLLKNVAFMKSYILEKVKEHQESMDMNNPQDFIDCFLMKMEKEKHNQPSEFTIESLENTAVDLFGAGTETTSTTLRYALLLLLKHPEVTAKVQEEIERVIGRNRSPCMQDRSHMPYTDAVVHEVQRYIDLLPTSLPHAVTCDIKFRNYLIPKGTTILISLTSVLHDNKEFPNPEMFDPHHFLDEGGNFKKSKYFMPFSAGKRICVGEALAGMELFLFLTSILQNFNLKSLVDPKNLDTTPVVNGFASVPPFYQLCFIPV
Sequence of hERG (KCNH2) (Q12809 whole entry): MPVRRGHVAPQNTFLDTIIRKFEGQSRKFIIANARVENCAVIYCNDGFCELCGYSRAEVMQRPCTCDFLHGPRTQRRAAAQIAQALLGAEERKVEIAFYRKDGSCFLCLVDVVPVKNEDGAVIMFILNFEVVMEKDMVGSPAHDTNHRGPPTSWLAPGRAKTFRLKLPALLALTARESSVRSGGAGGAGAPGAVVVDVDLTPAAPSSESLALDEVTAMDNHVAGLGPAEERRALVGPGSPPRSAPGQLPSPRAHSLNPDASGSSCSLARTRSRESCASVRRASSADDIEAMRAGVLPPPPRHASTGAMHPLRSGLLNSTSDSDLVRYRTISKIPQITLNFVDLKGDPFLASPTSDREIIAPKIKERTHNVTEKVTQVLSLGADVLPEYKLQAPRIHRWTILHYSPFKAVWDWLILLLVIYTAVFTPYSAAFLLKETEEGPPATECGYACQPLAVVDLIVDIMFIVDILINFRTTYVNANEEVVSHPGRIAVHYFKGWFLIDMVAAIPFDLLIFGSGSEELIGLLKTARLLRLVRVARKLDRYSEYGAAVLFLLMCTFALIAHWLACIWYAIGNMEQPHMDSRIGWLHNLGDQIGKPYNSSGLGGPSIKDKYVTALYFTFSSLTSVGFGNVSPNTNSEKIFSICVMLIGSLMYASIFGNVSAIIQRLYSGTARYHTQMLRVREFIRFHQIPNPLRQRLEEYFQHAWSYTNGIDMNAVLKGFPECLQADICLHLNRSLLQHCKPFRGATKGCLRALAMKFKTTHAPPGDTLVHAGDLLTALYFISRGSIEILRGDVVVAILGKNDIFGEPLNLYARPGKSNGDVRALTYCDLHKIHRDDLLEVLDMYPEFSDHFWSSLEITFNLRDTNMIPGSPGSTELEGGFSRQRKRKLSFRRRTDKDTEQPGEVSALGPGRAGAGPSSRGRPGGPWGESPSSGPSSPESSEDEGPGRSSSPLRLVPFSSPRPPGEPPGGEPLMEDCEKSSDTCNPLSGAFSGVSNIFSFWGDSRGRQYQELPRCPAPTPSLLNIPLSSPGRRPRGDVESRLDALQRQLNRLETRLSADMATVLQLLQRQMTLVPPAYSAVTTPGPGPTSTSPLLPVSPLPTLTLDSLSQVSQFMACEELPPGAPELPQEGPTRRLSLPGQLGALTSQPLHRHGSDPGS
Sequence of Cytochrome P450 3A4 (P08684 whole entry): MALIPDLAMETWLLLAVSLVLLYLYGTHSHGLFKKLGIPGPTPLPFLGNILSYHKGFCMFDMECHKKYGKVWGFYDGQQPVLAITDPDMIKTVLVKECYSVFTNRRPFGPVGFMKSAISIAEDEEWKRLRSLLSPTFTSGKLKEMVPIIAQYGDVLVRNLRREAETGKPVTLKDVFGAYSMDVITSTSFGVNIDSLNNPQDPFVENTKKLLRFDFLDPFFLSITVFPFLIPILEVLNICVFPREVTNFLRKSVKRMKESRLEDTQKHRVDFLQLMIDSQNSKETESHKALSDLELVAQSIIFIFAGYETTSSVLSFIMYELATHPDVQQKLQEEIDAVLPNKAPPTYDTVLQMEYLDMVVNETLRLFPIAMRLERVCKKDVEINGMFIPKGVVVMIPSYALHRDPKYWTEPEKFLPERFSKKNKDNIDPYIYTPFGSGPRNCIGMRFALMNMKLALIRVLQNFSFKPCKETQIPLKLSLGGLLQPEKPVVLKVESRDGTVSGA

One may read the IC50 as the point on the concentration scale where inhibition reaches its midpoint. Turning to `COc1cccc(NC[C@@H](F)Cn2c3ccc(Br)cc3c3cc(Br)ccc32)n1`, the result in the data set on Mus musculus [1] and in the data set on Mus musculus [2] was inactive. On Translocator protein, this compound had an IC50 of 680 nM.

Consider `OC(CNc1ccccc1)Cn1c2ccc(Br)cc2c2cc(Br)ccc21` (stereo unspecified), for which, in the data set on Mus musculus [3], the outcome was Active.

For the compound `NCC(F)Cn1c2ccc(Br)cc2c2cc(Br)ccc21` (stereo unspecified), the result in the data set with Mus musculus [3] was Active.

The term inhibition denotes the change of the read-out against control, counted positive when it falls. Read a low inhibition as little suppression. Turning to `COc1cccc(NC[C@H](F)Cn2c3ccc(Br)cc3c3cc(Br)ccc32)n1`, the outcome in the data set with Mus musculus [4], in the data set on Mus musculus [1] and in the data set with Mus musculus [2] was Active. For the same compound, the “inhibition (INH)” value against Cytochrome P450 3A4, at Cytochrome P450 2D6, against Cytochrome P450 2B6, at Cytochrome P450 2C8 and against Cytochrome P450 2C9 was “Active” in each case. Further, the fraction unbound in [5] is under 0.01. The IC50 with NCI-H2009 is over 10000 nM; in the data set with NCI-H2122, over 10000 nM; at Cytochrome P450 1A2, 20000 nM; at Cytochrome P450 2C19, 1900 nM; against Translocator protein, 350 nM; in data set [6] it was over 10000 nM. At hERG (KCNH2), this compound registered an inhibition at 50 µM of under 15%.
